Results from ChEMBL document CHEMBL1127862, “Nonpeptide angiotensin II receptor antagonists. Synthesis, in vitro activity, and molecular modeling studies of N-[(heterobiaryl)methyl] imidazoles” (J Med Chem, 1994).

Columns and labels:
[1] = target: T1, Angiotensin II receptor (Rattus norvegicus, UniProt P29089+P25095+P35351); experiment: Tested for the binding affinity using radioligand [125I]-Sar1 Ile8-AII in the rat adrenal capsular membranes (adrenal cortex); type: cell membranes
T1 sequence (P29089 whole entry): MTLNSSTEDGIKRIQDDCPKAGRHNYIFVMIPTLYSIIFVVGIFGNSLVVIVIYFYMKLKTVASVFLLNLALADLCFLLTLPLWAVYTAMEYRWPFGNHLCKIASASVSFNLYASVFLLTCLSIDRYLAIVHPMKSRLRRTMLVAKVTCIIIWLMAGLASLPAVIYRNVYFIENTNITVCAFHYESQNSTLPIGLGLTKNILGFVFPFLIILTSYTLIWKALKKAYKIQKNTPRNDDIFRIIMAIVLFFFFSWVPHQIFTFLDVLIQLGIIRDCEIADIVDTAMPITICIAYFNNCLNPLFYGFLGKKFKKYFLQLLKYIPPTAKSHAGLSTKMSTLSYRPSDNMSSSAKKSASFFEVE
T1 sequence (P25095 whole entry): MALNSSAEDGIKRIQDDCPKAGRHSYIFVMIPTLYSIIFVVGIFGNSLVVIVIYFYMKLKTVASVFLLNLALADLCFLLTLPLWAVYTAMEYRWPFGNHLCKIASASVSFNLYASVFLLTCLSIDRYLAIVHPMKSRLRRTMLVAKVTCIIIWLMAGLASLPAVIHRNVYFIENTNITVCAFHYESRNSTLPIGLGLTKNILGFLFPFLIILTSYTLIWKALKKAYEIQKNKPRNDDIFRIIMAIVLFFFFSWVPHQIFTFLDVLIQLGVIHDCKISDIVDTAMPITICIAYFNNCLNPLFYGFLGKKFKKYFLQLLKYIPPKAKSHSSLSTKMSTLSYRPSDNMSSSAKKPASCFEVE
T1 sequence (P35351 whole entry): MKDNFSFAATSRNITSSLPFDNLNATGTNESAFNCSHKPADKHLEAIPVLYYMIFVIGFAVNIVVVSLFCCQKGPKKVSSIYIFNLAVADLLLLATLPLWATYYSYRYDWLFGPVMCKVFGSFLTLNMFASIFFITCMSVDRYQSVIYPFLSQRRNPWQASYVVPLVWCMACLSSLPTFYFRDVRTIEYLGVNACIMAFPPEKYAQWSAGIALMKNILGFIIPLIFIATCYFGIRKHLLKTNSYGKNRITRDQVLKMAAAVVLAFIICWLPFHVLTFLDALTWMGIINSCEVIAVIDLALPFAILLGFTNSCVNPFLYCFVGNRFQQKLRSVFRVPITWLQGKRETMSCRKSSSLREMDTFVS
Outline: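 Membranes from rat adrenal capsules, homogenized in 50 mM Tris-HCl, washed by repeated 50000g spins at 4 °C, resuspended in pH 7.4 sodium phosphate assay buffer with NaCl, EDTA, PMSF, protease inhibitors, BSA and bacitracin. Nonspecific binding defined with 1 uM unlabeled peptide. Bound label separated by vacuum filtration. Ki fitted from replicate curves.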

[2] = target: Angiotensin II receptor (Oryctolagus cuniculus); experiment: Tested for the antagonism of AII-induced contraction in rabbit endothelium-denuded aorta strips

| Structure (SMILES) | Ki [1] [µM] | pA2 [2] |
| --- | --- | --- |
| CCCCc1nc(Cl)c(CO)n1Cc1ccc(-c2ccoc2C(=O)O)cc1 | > 10 | < 5 |
| CCCCc1nc(Cl)c(CO)n1Cc1ccc(-c2ccccc2C(=O)O)o1 | > 10 | 5.2 |
| CCCCc1nc(Cl)c(CO)n1Cc1ccc(-c2ccsc2C(=O)O)cc1 | 14.5 | < 5 |
| CCCCc1nc(Cl)c(CO)n1Cc1ccc(-c2ncccc2C(=O)O)cc1 | 9.8 | < 5 |
| CCCCc1nc(Cl)c(CO)n1Cc1ccc(-c2cccnc2C(=O)O)cc1 | 3.3 | 6.1 |
| CCCCc1nc(Cl)c(CO)n1Cc1ccc(-c2cnccc2C(=O)O)cc1 | 6.7 | < 5 |
| CCCCc1nc(Cl)c(CO)n1Cc1ccc(-c2ccccc2C(=O)O)s1 | > 10 | < 5 |

Continued, values first:

| Ki [1] [µM] | pA2 [2] | Structure (SMILES) |
| --- | --- | --- |
| > 10 | < 5 | CCCCc1nc(CO)c(Cl)n1Cc1ccc(-c2cccnc2C(=O)O)cc1 |
| > 10 | < 5 | CCCCc1nc(CO)c(Cl)n1Cc1ccc(-c2ncccc2C(=O)O)cc1 |
| > 10 | 6 | CCCCc1nc(CO)c(Cl)n1Cc1ccc(-c2ccoc2C(=O)O)cc1 |
| > 10 | <= 5 | CCCCc1nc(CO)c(Cl)n1Cc1ccc(-c2nc(C)sc2C(=O)O)cc1 |
| > 10 | < 5 | CCCCc1nc(Cl)c(CO)n1Cc1ccc(-c2nc(C)sc2C(=O)O)cc1 |
